Series [1] is described as follows: folding enthalpy; higher = less favourable; fluorescence melt of hairpins on a sequencing array, two-state fit. As to conditions: sodium 0.088 M. A digest of the protocol: (§1)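 Cy3 signals were normalised both to pre-quench Cy3 and to control constructs. They came from library hairpins carrying annealed Cy3 and quencher oligos on a sequenced MiSeq flow cell, imaged in 50 mM Na-HEPES pH 8.0, 25 mM NaCl, in 2.5 °C steps up to 60 °C. Bootstrapped two-state fits gave melting temperature and folding enthalpy, and four replicates were combined by inverse variance. Fitted temperatures were then raised by 9.35 °C to match UV melts.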

Series [2] can be described thus: melting temperature; fluorescence melt of hairpins on a sequencing array, two-state fit, raised by 9.35 °C to match UV melts. To be noted: sodium 0.088 M. A digest of the protocol:
as §1

On to GCGGTCGAAAGACTTCGC ((((((....)))..))), for which, in series [1], the folding enthalpy is -21.6 kcal/mol. For the same sequence, the Tm in series [2] was 47.6 °C.
For the sequence GCCCCTCGAAAGAGGGC (((.(((....)))))), the folding enthalpy in series [1] was -13 kcal/mol. In addition, the Tm in series [2] came to 61.5 °C.
Taken in the same sequence, the figures for GACACCGGAAACGGTACC (..((((....))))..) were -10.5 kcal/mol and 24.2 °C.
With GGGGTCGGAAACGGCTCC ((.(.((....)).).)), the folding enthalpy in series [1] is -42.8 kcal/mol. In series [2], the Tm amounted to 49.6 °C.
Taken in the same sequence, the figures for CGGACGGAAACGTGCCG ((((((....))).))) were -18.7 kcal/mol and 48.4 °C.
Taken in the same sequence, the figures for GCTAGCGAAAGCTTGAGC ((((((....)))..))) were -13.5 kcal/mol and 41.2 °C.
Taken in the same sequence, the figures for GGTATCACGAAAGTGACC (((..(((....)))))) were -9.93 kcal/mol and 30 °C.
On to GAGACCGAAAGGTAGCTC ((((((....)))..))), for which, in series [1], the folding enthalpy is -18.5 kcal/mol. Moreover, in series [2], the Tm worked out at 39.6 °C.
Taken in the same sequence, the figures for GCGTTCCGACGC ((((....)))) were -27.8 kcal/mol and 58 °C.
Take GGGATAGGAAACTGTCCC ((((.((....)).)))): the folding enthalpy in series [1] is -35.9 kcal/mol. Besides, the Tm in series [2] was found to be 49.4 °C.
Taken in the same sequence, the figures for GGTATCGGAAACGACACC (((.(((....))).))) were -30.7 kcal/mol and 43.4 °C.
Taken in the same sequence, the figures for GGACTAGGAAACTAGTTC (.(((((....))))).) were -31.9 kcal/mol and 41.3 °C.
Taken in the same sequence, the figures for GATCGAGTTTCGATC ((((((...)))))) were -31.4 kcal/mol and 53 °C.
Consider GGTTGCGAAAGCACACC ((((((....))).))), for which, in series [1], the folding enthalpy was -19.7 kcal/mol. For the same sequence, the Tm in series [2] was determined as 53.4 °C.
Taken in the same sequence, the figures for GATCCGCCCTCGGATC ((((((....)))))) were -40.6 kcal/mol and 57.1 °C.
With GCTAGGCGAAAGCAGAGC (((..((....))..))), in series [1], the folding enthalpy was -23.5 kcal/mol. In addition, the Tm in series [2] worked out at 53.3 °C.
Taken in the same sequence, the figures for GATCTTATCAAGATC ((((((...)))))) were -29.7 kcal/mol and 46 °C.
Taken in the same sequence, the figures for GTACTAGAAATAGTAC ((((((....)))))) were -27.2 kcal/mol and 42.4 °C.
Taken in the same sequence, the figures for GATTCTGAAAAGAATC ((((((....)))))) were -33.1 kcal/mol and 50 °C.
In the case of GATCAATTCTTTGATC ((((((....)))))), the folding enthalpy in series [1] was -35.9 kcal/mol. For the same sequence, the Tm in series [2] stood at 47.8 °C.
Taken in the same sequence, the figures for GATCATCCAATGATC ((((((...)))))) were -31.4 kcal/mol and 46.9 °C.
Regarding CGATCGGAAACGAATCG ((((((....))).))), the folding enthalpy in series [1] was -34.7 kcal/mol. Further, the Tm in series [2] is 46 °C.
Taken in the same sequence, the figures for GCATGGCGAAAGCGACGC ((.(.((....)).).)) were -12.7 kcal/mol and 38.3 °C.
Taken in the same sequence, the figures for GCATAAGGAAACCTATGC (((((.(....).))))) were -27.1 kcal/mol and 39.2 °C.
Taken in the same sequence, the figures for GGCAATGGAAACGTTGCC (((((.(....).))))) were -56.8 kcal/mol and 54.5 °C.
For GTTACCGAAAGGTAAC ((((((....)))))), in series [1], the folding enthalpy is -34.6 kcal/mol. Further, the Tm in series [2] worked out at 66.4 °C.
Taken in the same sequence, the figures for GTCGGAGGAAACCCCGAC (((((.(....).))))) were -33.3 kcal/mol and 53.8 °C.
Taken in the same sequence, the figures for GATCCTGGGAAGGATC ((((((....)))))) were -42.3 kcal/mol and 59.7 °C.
GGTATCCGAAAGGACACC (((.(((....))).))): in series [1], the folding enthalpy was -25.2 kcal/mol. Also, the Tm in series [2] is 47.5 °C.
Taken in the same sequence, the figures for GATCAGTCTGCTGATC ((((((....)))))) were -41.6 kcal/mol and 52.7 °C.
Taken in the same sequence, the figures for GGTCTGGGAAACCAGGTC (..((((....))))..) were -14.3 kcal/mol and 34.9 °C.
With GGGGTCGAAAGACCGCCC ((((((....)))..))), the folding enthalpy in series [1] was -11.3 kcal/mol. Besides, the Tm in series [2] was determined as 52.7 °C.
Take GTACGCGAAAGCGTCTAC ((((((....)))..))): in series [1], the folding enthalpy was -7.82 kcal/mol. Also, the Tm in series [2] is 39.9 °C.
Taken in the same sequence, the figures for GTGTCCGAAAGGAGGCAC ((((((....)))..))) were -20.6 kcal/mol and 39.5 °C.
Taken in the same sequence, the figures for GATCATCTCCATGATC ((((((....)))))) were -32.9 kcal/mol and 46.8 °C.
Taken in the same sequence, the figures for CGCTCTCGGAAACGAGCG (((..(((....)))))) were -17.5 kcal/mol and 46 °C.
For the sequence GACCAACGAAAGTTCGTC (((.(((....))).))), in series [1], the folding enthalpy is -24.4 kcal/mol. Moreover, the Tm in series [2] was determined as 34.9 °C.

The values are drawn from the array DNA melting data of Ke et al. (doi:10.1101/2024.01.08.574731).
